# Most compounds without a hit are left out; they make up all but 4% or so of the library.
# SENP1 FRET inh – inhibitors of human SENP1 SUMO protease catalytic domain. 0.21% of 360,000 active. Q9P0U3. recombinant SENP1 catalytic domain, CyPet-SUMO1-YPet FRET cleavage. inhibition, % at 10 µM;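 active = inhibition at least 30% at 10 µM, raw YFP signal under a set limit, fluorescence ratio 0.5 to 1.5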;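 note: 0% = enzyme with DMSO and 100% = no enzyme wells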
# Target sequence (Q9P0U3 419-644 limits assumed): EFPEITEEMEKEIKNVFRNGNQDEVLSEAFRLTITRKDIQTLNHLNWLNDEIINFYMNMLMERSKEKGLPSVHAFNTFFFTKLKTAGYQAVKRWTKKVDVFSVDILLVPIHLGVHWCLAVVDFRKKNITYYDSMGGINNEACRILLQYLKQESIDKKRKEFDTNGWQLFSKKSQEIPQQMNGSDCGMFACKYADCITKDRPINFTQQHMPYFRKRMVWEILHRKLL
#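 Assay system – human recombinant His6-tagged SENP1 catalytic domain enzyme · Input – SENP1 enzyme, 20 pM final · Buffer or medium – Tris pH 8 buffer plus EDTA, NaCl, BME, BSA, NP40, catalase · Schedule – 50 min reaction at room temperature · Technique – FRET read of cyan and yellow fluorescence · Control set – no-enzyme wells low, DMSO-plus-enzyme wells high control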
# FAS TE block – inhibitors of human fatty acid synthase thioesterase domain; P49327; recombinant FAS-TE, OMFH fluorogenic substrate, fluorescence endpoint; inhibition, % at 15 µM; 0.67% of 360,000 active;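 active = compounds whose normalised, plate-corrected inhibition of enzyme fluorescence in the single-dose primary screen is 50% or more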;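 note: 0% = DMSO with enzyme and 100% = substrate without enzyme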
# NR3A LBD binder – modulates the human NR3A ligand-binding domain. NR3A LBD differential scanning fluorimetry, Tm shift; 0% = protein alone, 100% = glycine-bound protein. Tm shift relative to glycine control, % at 25 µM. 2.5% of 340,000 active. AID 1259313;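 active = melting temperature shift of at least 10% of the positive control shift, at one fixed dose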
# Arr AP2 block – inhibitors of human beta-arrestin and AP2 interaction; 0.31% of 340,000 active; inhibition, % at 10 µM; FITC-arrestin peptide / GST-AP2 beads, flow cytometry; AP2 beta2 appendage carries R879A mutation; AID 504490;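 active = inhibition above a set limit, near 3 SD of compounds lacking own fluorescence, cut at about 54% in these data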;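 note: plate controls were DMSO wells for no effect and 5 µM unlabelled arrestin peptide for full effect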
#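 System: GST-AP2 R879A bound to glutathione beads, E. coli-expressed. Also added: 50 nM FITC-arrestin peptide. Schedule: compound with beads 12 min RT, then probe 1 h RT. Signal: bead flow cytometry, FITC channel. Read-out basis: percent response.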
# H9c2 protect – modulators protecting cardiomyocytes from myocardial damage; protection from H2O2 cell death, % at 20 µM; AID 588492; H9c2 cardiomyocytes, H2O2 injury protection, ATPLite, 2 h; 0.63% of 360,000 active;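 active = compounds giving at least 50% protection of heart cells from peroxide-induced death in the single-dose screen, raw or plate-pattern-corrected value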;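 note: 0% = DMSO wells with peroxide and 100% = DMSO wells without peroxide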
# hiPSC survival – hiPSC single-cell survival enhancement. ATPlite luminescence; 100% = ROCK inhibitor wells, 0% = DMSO. survival enhancement, % at 20 µM. 0.044% of 360,000 active. AID 602274; in the data active = survival enhancement above about 18%;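 note: cells exposed to compounds for 16 hours before the ATP read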
# Numbers without * were called inactive; . = not tested or not shown.
SMILES,SENP1 FRET inh,FAS TE block,NR3A LBD binder,Arr AP2 block,H9c2 protect,hiPSC survival
Cc1ccc(NC(=O)Nc2nnc(Cc3ccc([N+](=O)[O-])cc3)s2)cc1,2,3,22*,5,-10,0
Cc1ccc(C)c(SCC(=O)OC/C(O)=C(\C#N)c2nc3ccccc3[nH]2)c1,-51,0,-1,13,-10,-2
Oc1[nH]c2ccc(Br)cc2c1N=NC(=S)Nc1ccc(F)cc1,2,3,18*,1,21,0
CC(C)(C)OC(=O)C[C@@H]1C/C=C\C[C@@H](CC(=O)N[C@@H](CO)Cc2ccccc2)C(=O)NC[C@@H](c2ccccc2)OC1=O,2,0,-1,-11,65*,-2
CCc1ccccc1NC(=O)CSc1ccsc1[N+](=O)[O-],3,4,-1,31,2,0
CCOC(=O)c1ccc(NC(=O)Oc2cc(C)c(Cl)cc2C(C)C)cc1,2,6,15*,2,-12,-1
Nc1c(C(=O)NCC2CCCO2)c2nc3ccccc3nc2n1-c1ccccc1 (configuration not stated),-16,-1,2,33,55*,2
COc1cccc(NC(=O)COC(=O)c2c3c(nc4ccccc24)CCC(C)C3)c1 (configuration not stated),-1,20,19*,-1,13,-1
CC(=O)Nc1cc(-c2cccnc2)cn2c(-c3cccc(C(F)(F)F)c3)cnc12,-6,10,.,.,28,-1
CCOC(=O)c1c2ccc(OCC(=O)NN)cc2n2ccccc12,-28,-7,-1,18,11,-1
N#Cc1ccc(C(=O)Nc2cc(S(=O)(=O)Nc3ccc(Cl)cc3)ccc2N2CCCCC2)cc1,10,15,22*,38,-8,0
Nc1ccn([C@@H]2O[C@H](CNS(=O)(=O)c3cc4ccccc4s3)[C@@H](O)[C@H]2O)c(=O)n1,2,-8,.,.,4,-1
COc1ccc2nc(NC(=O)Nc3ccccc3OC)sc2c1,-1,11,-2,-17,18,-1
O=C(COC(=O)/C=C/c1cccc(F)c1)NCc1ccc2c(c1)OCO2,0,-5,.,.,-1,0
CC(=O)Nc1cccc(-c2csc(Nc3ccc(C)cn3)n2)c1,2,-1,27*,-8,-20,-2
Cc1ccccc1S(=O)(=O)NC(=O)C1(C)CCN1C(=O)CCc1ccc(Cl)cc1Cl (configuration not stated),4,-6,.,.,-5,-1
COc1ccc(NC(=O)CN(C)C(=O)c2cn(-c3ccccc3)nc2-c2ccc(Cl)cc2)cc1,1,19,27*,0,-7,0
O=C(NC(=S)Nc1ccccc1O)c1ccc(-c2ccc(Cl)cc2)o1,3,12,29*,-1,43,-3
Cc1nc2ccc(C(=O)N3c4ccccc4N=C(c4ccc5c(c4)OCO5)C3C(=O)NCc3ccccc3)cc2[nH]1 (configuration not stated),-18,.,.,.,.,.
CC1CCCC(C)N1C(=O)COC(=O)c1n[nH]c(=O)c2ccccc12 (configuration not stated),2,-4,1,-4,54*,0
O=c1[nH][nH]c2c1[C@H](c1ccc(Cl)cc1)O[C@H](C1CCCC1)C2,0,-33,.,.,.,0
CCCCCCOC(=O)Nc1ccc(S(=O)(=O)Nc2cccc([N+](=O)[O-])c2)cc1,2,29,30*,-2,-8,1
Cc1ccc(NS(=O)(=O)c2ccc(N3CCN(c4ccc(O)cc4)CC3)c([N+](=O)[O-])c2)c(C)c1,-7,9,17*,25,-23,0
O=C(CSc1nc(=O)n(CCCN2CCOCC2)c2c1CCC2)Nc1cccc(F)c1,1,-5,.,0,-1,0
Cc1nc(SCC(=O)NCC2CCCO2)c2c3c(sc2n1)CCC3 (configuration not stated),-2,-3,20*,-1,-1,0
SMILES,SENP1 FRET inh,FAS TE block,NR3A LBD binder,Arr AP2 block,H9c2 protect,hiPSC survival
CCOC(=O)[C@]12CCCC=C1N(CCc1ccc(OC)c(OC)c1)C(=O)[C@H](CC(=O)N1CCSCC1)C2,1,.,.,.,.,.
Cc1ccc(-c2nnc(NC3CCCCC3)c3ccccc23)cc1S(=O)(=O)N1CCN(C)CC1,1,6,-1,-1,14,-2
CCCN1Cc2cccc(C(=O)Nc3ccc(C)cc3)c2C1=O,1,-4,3,-9,0,3
CC1(C)Cc2c(c(N3CCOCC3)nc3sc4c(NN)ncnc4c23)CS1,-61,4,-9,15,59*,-4
Cc1cc(SCC(=O)Nc2ccccc2)n2ncc(-c3ccccc3)c2n1,1,7,32*,8,-1,-1
O=C(NC(=S)Nc1nc(-c2ccc([N+](=O)[O-])cc2)cs1)c1ccco1,5,5,20*,-4,-5,0
O=C(O)c1ccccc1C(=O)NCC(O)COCC1CC=CCC1 (configuration not stated),-1,-7,-1,7,2,28*
Cc1ccc(S(=O)(=O)N2CCC(C(=O)N3CCC[C@H]3C(=O)NCC(C)C)CC2)cc1,-2,-6,-1,34,5,0
CC1Oc2ccccc2C=C1/C=N/NC(=O)c1ccccc1O (configuration not stated),-2,-8,13*,-3,-22,-2
O=C(NCC1CCCCC1)c1csc([C@@H]2O[C@H](CO)[C@H](O)[C@H](O)[C@H]2O)n1,4,-6,.,.,0,5
CC(=O)Nc1cc(-c2ccc(C(=O)N3CCOCC3)cc2)cn2c(-c3ccccc3)cnc12,0,25,.,.,5,1
CC1=C(C(=O)N2CCOCC2)CC(CC(=O)NC2CCCCC2)C(=O)N1Cc1ccc(F)cc1 (configuration not stated),1,-5,.,.,29,-2
CN1CCN(c2ncnc3c2ncn3[C@H]2CN(Cc3ccc(Cl)cc3)C[C@@H](CO)O2)CC1,0,-6,.,.,0,0
CC(=N\Nc1ccc(Cl)cc1)/C(=N/O)C(=O)Nc1ccccc1,2,-18,23*,32,-6,2
COc1ccc(-c2cc(C(=O)N3CCN(c4ccccn4)CC3)c3ccccc3n2)cc1,0,27,2,14,-12,-6
Cc1c(O)ccc(/C(Cc2ccc3ccccc3n2)=N\O)c1O,-3,-138,-9,-6,-9,-1
O=c1[nH]c(/C=C/c2ccc([N+](=O)[O-])cc2)c([N+](=O)[O-])c(=O)[nH]1,2,2,-3,14,4,-1
COc1ccc2nc(NC(=O)c3cccs3)sc2c1,1,-9,19*,9,-12,0
COc1ccc2c(c1)Cc1sc(NC(=O)c3cccs3)nc1-2,-7,4,25*,-11,2,-1
COc1ccc(C(=O)Nc2ccccc2C(=O)N/N=C/c2cccc3ccccc23)cc1,5,26,14*,18,-11,-5
Cc1ccccc1NC(=S)N=Nc1c(O)n(C)c2ccc(S(=O)(=O)N3CCOCC3)cc12,-1,21,-4,2,23,-1

# Source: PubChem
